M5 antag: blocks acetylcholine activation of human M5 receptor | inhibition, % at 3 µM | hit rate 0.59% among 360,000 | CHO-hM5 cells, Fluo-8 calcium fluorescence, ACh EC80 | P08912;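 active means inhibition above a per-plate cutoff, the mean of that plate's test compounds plus 3 SD, cut at about 27% in these data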;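 further: 0% = acetylcholine EC80 with DMSO and 100% = DMSO without agonist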
M5 PAM: CHRM5 positive allosteric modulation | P08912 | CHO-K1 hM5, Fluo-8 calcium, ACh EC20 PAM; 0% = ACh EC20, 100% = ACh EC100 | activation, % at 3 µM | hit rate 0.3% among 360,000 | AID 624038;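 active means activation above the run cutoff, the mean activation of all test compounds plus 3 SD, cut at about 18% in these data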
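Measured by: Fluo-8 calcium fluorescence; material: human M5 receptor in CHO-K1 cells; schedule: Post-acetylcholine fluorescence recording 140 s; benchmarks: low control EC20 acetylcholine (0%), high control EC100 acetylcholine (100%); read-out: Max/basal fluorescence ratio as % of EC20–EC100 ACh window; compound: single dose, 3 µM nominal final test concentration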
CHRM5 agonist: agonists of human muscarinic M5 receptor (CHRM5) | hit rate 0.19% among 360,000 | activation, % at 3 µM | P08912 | CHO-K1 hM5 cells, Fluo-8 calcium fluorescence; 0% DMSO wells, 100% maximal acetylcholine response;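 active means activation above the run's mean over test compounds plus 3 SD, cut at about 23% in these data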;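 further: signal is peak over basal fluorescence ratio across the kinetic read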
CHRM4 PAM: CHRM4 positive allosteric modulation; activation, % at 3 µM; P08173; hit rate 0.4% among 360,000; CHO-K1 hM4/Gqi5, Fluo-8 calcium fluorescence, ACh EC20; 0% = ACh EC20, 100% = maximal ACh; AID 624126;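 active means activation above its plate's cutoff, the mean activation of sample wells plus 3 SD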
M4 antag: blocks acetylcholine activation of human M4 receptor; hit rate 0.73% among 360,000; CHO-hM4 cells, ACh EC80, Fluo-8 calcium fluorescence; inhibition, % at 3 µM; P08173;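 active means inhibition above its plate's cutoff, the mean inhibition of sample wells plus 3 SD, cut at about 27% in these data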;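 further: 0% = acetylcholine EC80 with DMSO and 100% = DMSO without agonist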
CHRM4 agonist: agonists of human muscarinic M4 receptor (CHRM4); CHO-K1 hM4/Gqi5, Fluo-8 calcium fluorescence; vehicle 0%, full acetylcholine response 100%; P08173; AID 624127; hit rate 0.14% among 360,000; activation, % at 3 µM;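 active means activation above the run mean over all test wells plus 3 SD, cut at about 32% in these data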;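 further: peak over basal fluorescence ratio per well then scaled between controls; 0% = DMSO wells and 100% = acetylcholine at EC100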
Starred values were filed as active, the others as inactive. Only some compounds are listed: those with a hit (about 1.9% of all), similar ones and a draw of the others.

`c1cc2c(cc1CCNC1C3CC4CC(C3)CC1C4)OCO2` (configuration not stated) gave M5 antag 3, M5 PAM -11, CHRM5 agonist -6, CHRM4 PAM -9, M4 antag 23 and CHRM4 agonist 3.
Screening O=[N+]([O-])/C=C/c1c(Cl)cccc1Cl returned M5 antag 29*, M5 PAM -24, CHRM5 agonist -3, CHRM4 PAM -9, M4 antag 18 and CHRM4 agonist 16.
CC(C)=CCN1CC[C@@]2(C)c3cc(O)ccc3CC1C2C (some centres not stated) was read as M5 antag 25, M5 PAM -23, CHRM5 agonist -6, CHRM4 PAM -16, M4 antag 34* and CHRM4 agonist 1.
Screening Clc1ccc(OCC#CCN2CCCCCC2)cc1 returned M5 antag 35*, M5 PAM -30, CHRM5 agonist -15, CHRM4 PAM -23, M4 antag 33* and CHRM4 agonist 0.
Screening C=CCn1c(O)c(C(C)=Nc2ccc(NC(C)=O)cc2)c(=O)[nH]c1=O returned M5 antag -5, M5 PAM 4, CHRM5 agonist -1, CHRM4 PAM 21*, M4 antag -6 and CHRM4 agonist 0.
`COc1ccc(C(c2nnnn2-c2c(C)cccc2C)N2CCC3(CC2)C(=O)NCN3c2ccccc2)cc1` (configuration not stated) gave M5 antag 16, M5 PAM 2, CHRM5 agonist -1, CHRM4 PAM -3, M4 antag 2 and CHRM4 agonist 0.
For [O-]c1ccccc1-[n+]1c(-c2ccccc2)cc(-c2ccccc2)cc1-c1ccccc1 the results were M5 antag 8, M5 PAM -9, CHRM5 agonist -12, CHRM4 PAM -9, M4 antag 17 and CHRM4 agonist 4.
Screening O=C(NCc1cccnc1)Nc1ccc([N+](=O)[O-])cc1 returned M5 antag 10, M5 PAM -5, CHRM5 agonist -3, CHRM4 PAM 4, M4 antag -6 and CHRM4 agonist 3.
Screening COc1ccc(-n2nnnc2C(c2cccc3ccccc23)N2CCC3(CC2)C(=O)NCN3c2ccccc2)cc1 (configuration not stated) returned M5 antag -5, M5 PAM 10, CHRM5 agonist 13, CHRM4 PAM 3, M4 antag 2 and CHRM4 agonist 2.
For C[N+]1(C)[C@@H]2CC[C@H]1CC(OC(=O)[C@@H](CO)c1ccccc1)C2 (some centres not stated) the results were M5 antag 99*, M5 PAM -22, CHRM5 agonist -10, CHRM4 PAM -18, M4 antag 99* and CHRM4 agonist 0.
Screening CCc1nc2ccc(Br)cc2c(=O)n1-c1ccccc1C(F)(F)F returned M5 antag -1, M5 PAM -3, CHRM5 agonist -7, CHRM4 PAM -2, M4 antag 5 and CHRM4 agonist 1.
Screening Nc1ccccc1-[n+]1c(-c2ccccc2)cc(-c2ccccc2)cc1-c1ccccc1 returned M5 antag 5, M5 PAM -12, CHRM5 agonist -20, CHRM4 PAM -22, M4 antag 23 and CHRM4 agonist 0.
For CCCC[C@@H](C)C[C@@H](C)C(=O)N(C)[C@@H](CC(C)C)C(=O)N[C@H](C(=O)N(C)[C@H](C(=O)N1C[C@@H](O)C[C@H]1C(=O)N1C(=O)C=C[C@@H]1C)C(C)C)C(C)OC(C)=O (some centres not stated) the results were M5 antag 8, M5 PAM -11, CHRM5 agonist -3, CHRM4 PAM 0, M4 antag 14 and CHRM4 agonist 0.
Screening CNC(=O)C[C@H]1CC[C@@H]2NC[C@H](O)COC[C@H]2O1 returned M5 antag -10, M5 PAM 4, CHRM5 agonist 1, CHRM4 PAM 7, M4 antag -10 and CHRM4 agonist 1.
Screening CN(C)CCSC1c2ccccc2CSc2ccccc21 (configuration not stated) returned M5 antag 99*, M5 PAM -32, CHRM5 agonist -21, CHRM4 PAM -17, M4 antag 98* and CHRM4 agonist 5.

Source: PubChem BioAssay
